# pEC50, pIC50: −log10 of the molar value.
# What was measured:
# [1] = Chemical stability in acidic medium at pH 1 assessed as unchanged drug level at 0.5 mM after 3 hrs by RP-HPLC analysis; format: physicochemical; conditions: read-out: Stability
# In short: (§1)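 A 0.5 mM acetonitrile solution (2 mL) is diluted to 10 mL with HCl (pH 1.0) or 50 mM phosphate buffer (pH 7.4) and held at 37 ± 0.5 °C. Aliquots are taken over time for RP-HPLC (C18 column, acetonitrile/water gradient with 0.1% TFA). Performed in triplicate.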
# [2] = Metabolic stability in human serum assessed as half life at 250 uM by RP-HPLC analysis; format: ADME, cell-free
# [3] = Chemical stability in phosphate buffer at pH 7.4 assessed as unchanged drug level at 0.5 mM after 3 hrs by RP-HPLC analysis; format: physicochemical; conditions: read-out: Stability; in short: as §1
# Platelet = assay: (§2) Antiaggregatory activity in human platelet rich plasma assessed as inhibition of collagen-induced platelet aggregation preincubated 10 mins before collagen challenge; format: functional
# In short: (§3)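 Platelet-rich plasma from citrated blood spun at 210g for 20 min. Compound in 0.5% DMSO vehicle preincubated 10 min, then submaximal collagen (0.8–1.5 μg/mL). Light-transmission aggregometry with stirring at 1000 rpm, 37 °C, recorded for 10 min. Read-out is % inhibition versus vehicle control; IC50 by nonlinear regression, else % inhibition at 300 μM top concentration. At least five experiments.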
# [4] = as §2; format: functional; in short: as §3
# Aorta [5] = assay: Vasodilatory activity in Wistar rat endothelium-denuded thoracic aortic ring assessed as inhibition of phenylephrine-induced contraction at 30 uM preincubated for 30 mins before phenylephrine addition in presence of 1 uM 1H-[1,2,4]oxadiazolo[4,3-a]quinoxalin-1-one; format: functional; design: scale not given: the % may be the effect or the level left
# Aorta [6] = assay: Vasodilatory activity in Wistar rat endothelium-denuded thoracic aortic ring assessed as inhibition of phenylephrine-induced contraction […]; format: functional, tissue-based
# In short: (§4)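 Endothelium-denuded rat aorta strips are precontracted with phenylephrine. At the plateau, cumulative concentrations of test agent in DMSO are added. Relaxation is recorded isometrically and reported as EC50 ± SEM (μM). In a separate series, 1 μM ODQ is added 5 min before contraction, giving at least 30 min of preincubation before the vasodilator. At least five experiments.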
# Serum = assay: Metabolic stability in human serum assessed as maximal amount of aspirin released at 250 uM by RP-HPLC analysis; format: ADME, cell-free
# [7] = Antiaggregatory activity in human platelet rich plasma assessed as inhibition of collagen-induced platelet aggregation at 300 uM preincubated 10 mins before collagen challenge; format: functional; in short: as §3
# Aorta [8] = assay: Vasodilatory activity in Wistar rat endothelium-denuded thoracic aortic ring assessed as inhibition of phenylephrine-induced contraction preincubated for […] in presence of 1 uM 1H-[1,2,4]oxadiazolo[4,3-a]quinoxalin-1-one; format: functional, tissue-based; in short: as §4
# Aorta [9] = assay: Vasodilatory activity in Wistar rat endothelium-denuded thoracic aortic ring assessed as inhibition of phenylephrine-induced contraction at 100 uM preincubated for 30 mins before phenylephrine addition in presence of 1 uM 1H-[1,2,4]oxadiazolo[4,3-a]quinoxalin-1-one; format: functional; design: scale not given: the % may be the effect or the level left
SMILES,"remaining at 3 h, 500 µM [1] [%]",half-life at 250 µM [2] [min],"remaining at 3 h, 500 µM [3] [%]",Activity (Platelet),pIC50 [4],Activity (Aorta [5]) [%],Activity (Aorta [6]),pEC50 (Aorta [6]),Activity (Serum) [%],inhibition at 300 µM [7] [%],pEC50 (Aorta [8]),Activity (Aorta [9]) [%]
CC(=O)Oc1ccccc1C(=O)OCOC(=O)c1ccc(CCCO[N+](=O)[O-])cc1,98,1.9,100,Dose-dependent effect,4.39,<50,Dose-dependent effect,7.12,65.2,,,
CC(=O)Oc1ccccc1C(=O)OCOC(=O)c1ccccc1OCCCO[N+](=O)[O-],99,< 1,98,Dose-dependent effect,3.79,<50,Dose-dependent effect,5.40,5,,,
CC(=O)Oc1ccccc1C(=O)OCOC(=O)CCCCCCO[N+](=O)[O-],99,< 1,100,Dose-dependent effect,,<50,Dose-dependent effect,5.80,17.6,29,,
CC(=O)Oc1ccccc1C(=O)OCOC(=O)c1cccc(OCCCO[N+](=O)[O-])c1,99,1.4,98,Dose-dependent effect,4.00,<50,Dose-dependent effect,6.85,48.3,,,
O=C(O)c1ccc(OCCCO[N+](=O)[O-])cc1,,,,,,,Dose-dependent effect,6.21,,,4.18,
CC(=O)Oc1ccccc1C(=O)OCOC(=O)c1ccc(OCC(CO[N+](=O)[O-])O[N+](=O)[O-])cc1 (stereo not drawn),99,5.4,99,Dose-dependent effect,3.85,<50,Dose-dependent effect,7.39,22.4,,,
CC(=O)Oc1ccccc1C(=O)OCOC(=O)c1ccc(CC(CO[N+](=O)[O-])O[N+](=O)[O-])cc1 (stereo not drawn),99,3.4,99,Dose-dependent effect,4.01,<50,Dose-dependent effect,7.28,34.2,,,
CC(=O)Oc1ccccc1C(=O)OCOC(=O)c1ccc(SCC(CO[N+](=O)[O-])O[N+](=O)[O-])cc1 (stereo not drawn),98,4.6,98,Dose-dependent effect,3.89,<50,Dose-dependent effect,7.00,43,,,
CC(=O)Oc1ccccc1C(=O)OCOC(=O)c1ccc(SCCCO[N+](=O)[O-])cc1,99,2.4,99,Dose-dependent effect,4.35,<50,Dose-dependent effect,6.82,61.7,,,
O=C(O)c1cccc(OCCCO[N+](=O)[O-])c1,,,,,,,Dose-dependent effect,5.42,,,,<50
O=C(O)c1ccc(S(=O)(=O)CCCO[N+](=O)[O-])cc1,,,,,,,Dose-dependent effect,4.70,,,,<50
CC(=O)Oc1ccccc1C(=O)OCOC(=O)c1ccc(OCCCO[N+](=O)[O-])cc1,99,3.4,99,Dose-dependent effect,3.86,<50,Dose-dependent effect,7.77,39.8,,,
CC(=O)Oc1ccccc1C(=O)OC(C)OC(=O)c1ccc(SCCCO[N+](=O)[O-])cc1 (stereo not drawn),98,4.4,99,Dose-dependent effect,,<50,Dose-dependent effect,6.85,29.4,27,,
CC(=O)Oc1ccccc1C(=O)OCOC(=O)c1ccc(S(=O)(=O)CCCO[N+](=O)[O-])cc1,98,< 1,70,Dose-dependent effect,4.42,<50,Dose-dependent effect,6.44,59.2,,,
O=C(O)c1ccc([S+]([O-])CCCO[N+](=O)[O-])cc1 (stereo not drawn),,,,,,,Dose-dependent effect,5.22,,,,<50
CC(=O)Oc1ccccc1C(=O)O [ASPIRIN],90,63,90,Dose-dependent effect,4.27,,,,,,,
CC(=O)Oc1ccccc1C(=O)OCOC(=O)c1ccc([S+]([O-])CCCO[N+](=O)[O-])cc1 (stereo not drawn),98,< 1,90,Dose-dependent effect,4.14,<50,Dose-dependent effect,6.33,70.7,,,
O=C(O)c1ccc(CC(CO[N+](=O)[O-])O[N+](=O)[O-])cc1 (stereo not drawn),,,,,,,Dose-dependent effect,6.48,,,,<50
O=C(O)CCCCCO[N+](=O)[O-],,,,,,,Dose-dependent effect,5.08,,,,<50
O=C(O)c1ccc(OCC(CO[N+](=O)[O-])O[N+](=O)[O-])cc1 (stereo not drawn),,,,,,,Dose-dependent effect,6.55,,,4.17,
CC(=O)Oc1ccccc1C(=O)OCOC(=O)CCCC(CO[N+](=O)[O-])O[N+](=O)[O-] (stereo not drawn),99,< 1,99,Dose-dependent effect,,<50,Dose-dependent effect,6.41,10.6,8.6,,
O=C(O)c1ccc(CCCO[N+](=O)[O-])cc1,,,,,,,Dose-dependent effect,6.29,,,,<50
O=C(O)c1ccc(SCC(CO[N+](=O)[O-])O[N+](=O)[O-])cc1 (stereo not drawn),,,,,,,Dose-dependent effect,6.57,,,4.25,
O=C(O)c1cccc(CO[N+](=O)[O-])n1,,,,,,,Dose-dependent effect,4.92,,,,<50
O=C(O)CCCCCCO[N+](=O)[O-],,,,,,,Dose-dependent effect,4.70,,,,<50
O=C(O)c1ccccc1OCCCO[N+](=O)[O-],,,,,,,Dose-dependent effect,4.70,,,,<50
CC(=O)Oc1ccccc1C(=O)OCOC(=O)CCCCCO[N+](=O)[O-],99,< 1,99,Dose-dependent effect,,<50,Dose-dependent effect,5.92,10.1,17,,
O=C(O)c1ccc(SCCCO[N+](=O)[O-])cc1,,,,,,,Dose-dependent effect,6.57,,,4.28,
CC(=O)Oc1ccccc1C(=O)OCOC(=O)CCCCC(CO[N+](=O)[O-])O[N+](=O)[O-] (stereo not drawn),99,< 1,99,Dose-dependent effect,,<50,Dose-dependent effect,6.28,9.8,36,,
CC(=O)Oc1ccccc1C(=O)OCOC(=O)c1cccc(CO[N+](=O)[O-])n1,84,< 1,60,Dose-dependent effect,4.70,<50,Dose-dependent effect,6.09,58,,,

# Source: ChEMBL document CHEMBL1151960, “(Nitrooxyacyloxy)methyl esters of aspirin as novel nitric oxide releasing aspirins” (J Med Chem, 2009)
